Experimental data as given in ChEMBL document CHEMBL3817726, “Chemically Diverse Group I p21-Activated Kinase (PAK) Inhibitors Impart Acute Cardiovascular Toxicity with a Narrow Therapeutic Window” (J Med Chem, 2016).

Legend:
[1] = target: Serine/threonine-protein kinase PAK 5 (Homo sapiens) (UniProt Q9P286); assay: Inhibition of recombinant human full length His-tagged PAK5 expressed in Baculovirus at 1 uM relative to control
[2] = target: Tyrosine-protein kinase ABL2 (Homo sapiens) (UniProt P42684); assay: Inhibition of recombinant human full length His-tagged ARG expressed in Baculovirus at 1 uM relative to control
[3] = target: CDK7/Cyclin H/MNAT1 (Homo sapiens) (UniProt P51946+P50613+P51948); assay: Inhibition of recombinant human full length His-tagged CDK7/cyclin H/MNAT1 expressed in Baculovirus at 1 uM relative to control
[4] = target: Serine/threonine-protein kinase Chk1 (Homo sapiens) (UniProt O14757); assay: Inhibition of recombinant human full length His-tagged CHK1 expressed in Baculovirus at 1 uM relative to control
[5] = target: Serine/threonine-protein kinase Chk2 (Homo sapiens) (UniProt O96017); assay: Inhibition of recombinant human full length His-tagged CHK2 expressed in Baculovirus at 1 uM relative to control
[6] = target: Receptor-type tyrosine-protein kinase FLT3 (Homo sapiens) (UniProt P36888); assay: Inhibition of recombinant human full length His-tagged FLT3 expressed in Baculovirus at 1 uM relative to control
[7] = target: Glycogen synthase kinase-3 beta (Homo sapiens) (UniProt P49841); assay: Inhibition of recombinant human full length His-tagged GSK3beta expressed in Baculovirus at 1 uM relative to control
[8] = target: Tyrosine-protein kinase Lyn (Homo sapiens) (UniProt P07948); assay: Inhibition of recombinant human full length His-tagged LynB expressed in Baculovirus at 1 uM relative to control
[9] = target: Serine/threonine-protein kinase MARK1 (Homo sapiens) (UniProt Q9P0L2); assay: Inhibition of recombinant human full length GST-tagged MARK1 expressed in Baculovirus at 1 uM relative to control
[10] = target: MAP/microtubule affinity-regulating kinase 3 (Homo sapiens) (UniProt P27448); assay: Inhibition of recombinant human full length GST-tagged MARK3 expressed in Baculovirus at 1 uM relative to control
[11] = target: Tyrosine-protein kinase Mer (Homo sapiens) (UniProt Q12866); assay: Inhibition of recombinant human GST-tagged Mer expressed in Baculovirus at 1 uM relative to control
[12] = target: Serine/threonine-protein kinase 4 (Homo sapiens) (UniProt Q13043); assay: Inhibition of recombinant human full length GST-tagged MST1 expressed in Baculovirus at 1 uM relative to control
[13] = target: Phosphorylase b kinase gamma catalytic chain, skeletal muscle/heart isoform (Homo sapiens) (UniProt Q16816); assay: Inhibition of recombinant human full length GST-tagged PHKgamma 1 expressed in Baculovirus at 1 uM relative to control
[14] = target: cAMP-dependent protein kinase catalytic subunit alpha (Homo sapiens) (UniProt P17612); assay: Inhibition of recombinant human full length His-tagged PRKACA expressed in Escherichia coli at 1 uM relative to control
[15] = target: Protein kinase C alpha type (Homo sapiens) (UniProt P17252); assay: Inhibition of recombinant human full length PKCalpha expressed in Baculovirus at 1 uM relative to control
[16] = target: Protein kinase C theta type (Homo sapiens) (UniProt Q04759); assay: Inhibition of recombinant human full length His-tagged PKCtheta expressed in Baculovirus at 1 uM relative to control
[17] = target: 5'-AMP-activated protein kinase catalytic subunit alpha-1 (Homo sapiens) (UniProt Q13131); assay: Inhibition of recombinant human PRKAA1 at 1 uM relative to control
[18] = target: 5'-AMP-activated protein kinase catalytic subunit alpha-2 (Homo sapiens) (UniProt P54646); assay: Inhibition of recombinant human PRKAA2 at 1 uM relative to control
[19] = target: Proto-oncogene tyrosine-protein kinase receptor Ret (Homo sapiens) (UniProt P07949); assay: Inhibition of recombinant human full length GST-tagged RET expressed in Baculovirus at 1 uM relative to control
[20] = target: Ribosomal protein S6 kinase alpha-2 (Homo sapiens) (UniProt Q15349); assay: Inhibition of recombinant human full length His-tagged RSK2 expressed in Baculovirus at 1 uM relative to control
[21] = target: Ribosomal protein S6 kinase alpha-3 (Homo sapiens) (UniProt P51812); assay: Inhibition of recombinant human full length GST-tagged RSK3 expressed in insect cells at 1 uM relative to control
[22] = target: Ribosomal protein S6 kinase alpha-6 (Homo sapiens) (UniProt Q9UK32); assay: Inhibition of recombinant human full length GST-tagged RSK4 expressed in Baculovirus at 1 uM relative to control
[23] = target: Proto-oncogene tyrosine-protein kinase Src (Homo sapiens) (UniProt P12931); assay: Inhibition of recombinant human full length His-tagged SRC expressed in Baculovirus at 1 uM relative to control
[24] = target: Testis-specific serine/threonine-protein kinase 1 (Homo sapiens) (UniProt Q9BXA7); assay: Inhibition of recombinant human full length His-tagged TSSK1 expressed in Baculovirus at 1 uM relative to control
[25] = target: High affinity nerve growth factor receptor (Homo sapiens) (UniProt P04629); assay: Inhibition of recombinant human His-tagged TRKA (441 to 796 residues) expressed in Baculovirus at 1 uM relative to control
[26] = target: Tyrosine-protein kinase Yes (Homo sapiens) (UniProt P07947); assay: Inhibition of recombinant human full length GST-tagged YES expressed in Baculovirus at 1 uM relative to control
[27] = target: Serine/threonine-protein kinase 25 (Homo sapiens) (UniProt O00506); assay: Inhibition of recombinant human full length GST-tagged YSK1 expressed in Baculovirus at 1 uM relative to control
[28] = target: Serine/threonine-protein kinase 24 (Homo sapiens) (UniProt Q9Y6E0); assay: Inhibition of recombinant human full length GST-tagged MST3 expressed in Baculovirus at 1 uM relative to control
[29] = target: Serine/threonine-protein kinase 26 (Homo sapiens) (UniProt Q9P289); assay: Inhibition of recombinant human full length GST-tagged MST4 expressed in Baculovirus at 1 uM relative to control
[30] = target: Adenosine receptor A1 (Homo sapiens) (UniProt P30542); assay: Inhibition of recombinant human adenosine A1 receptor expressed in CHO cells at 10 uM relative to control; format: cell-based
[31] = target: Adenosine receptor A2a (Homo sapiens) (UniProt P29274); assay: Inhibition of recombinant human adenosine A2A receptor expressed in HEK293 cells at 10 uM relative to control; format: cell-based
[32] = target: Sodium-dependent serotonin transporter (Homo sapiens) (UniProt P31645); assay: Inhibition of recombinant human 5HT transporter expressed in CHO cells at 10 uM relative to control; format: cell-based
[33] = Fraction unbound in mouse plasma at 50 mg/kg, ip; format: ADME, organism-based
[34] = Cmax associated with acute adverse effect in mouse at 50 mg/kg, ip; format: ADME, organism-based; set-up: dose 50 mg/kg, route intraperitoneal; conditions: in vivo
Method in brief: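 Mouse tolerability studies tested multiple doses, given orally or intraperitoneally. Plasma drug concentrations were measured, including at a 15 min time point. The minimum concentration associated with adverse clinical signs or death was taken as the adverse Cmax and was converted to an unbound value.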

Mus musculus = assay: fCmax associated with acute adverse effect in mouse at 50 mg/kg, ip; format: ADME, organism-based; conditions: in vivo
Method in brief: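 Mouse tolerability studies at multiple doses, oral or intraperitoneal. Minimum unbound plasma concentration associated with adverse effects (total Cmax converted to unbound) compared with IC50 for inhibition of MEK1 S298 phosphorylation in cells.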

[35] = Cmax in mouse at 50 mg/kg, ip; format: ADME, organism-based; set-up: dose 50 mg/kg, route intraperitoneal; conditions: in vivo
[36] = Ratio of fCmax associated with acute adverse effect in mouse at 50 mg/kg, ip to IC50 for PAK1/2-mediated phosphorylation of MEK1 at serine 298 in human EBC1 cells
Method in brief: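 Mouse tolerability study run at multiple doses, here by i.p. injection. Plasma drug levels were measured, and total concentration was converted to unbound. The minimum unbound Cmax associated with adverse effects (C_max,adverse,u) was divided by the cellular IC50 for inhibition of PAK1/2-mediated MEK1 S298 phosphorylation.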

[37] = target: Serine/threonine-protein kinase PAK 4 (Homo sapiens) (UniProt O96013); conditions: 1 uM
[38] = target: Serine/threonine-protein kinase PAK 6 (Homo sapiens) (UniProt Q9NQU5); conditions: 1 uM

Chain of Serine/threonine-protein kinase MARK1 (Homo sapiens) (Q9P0L2 whole entry, looked up): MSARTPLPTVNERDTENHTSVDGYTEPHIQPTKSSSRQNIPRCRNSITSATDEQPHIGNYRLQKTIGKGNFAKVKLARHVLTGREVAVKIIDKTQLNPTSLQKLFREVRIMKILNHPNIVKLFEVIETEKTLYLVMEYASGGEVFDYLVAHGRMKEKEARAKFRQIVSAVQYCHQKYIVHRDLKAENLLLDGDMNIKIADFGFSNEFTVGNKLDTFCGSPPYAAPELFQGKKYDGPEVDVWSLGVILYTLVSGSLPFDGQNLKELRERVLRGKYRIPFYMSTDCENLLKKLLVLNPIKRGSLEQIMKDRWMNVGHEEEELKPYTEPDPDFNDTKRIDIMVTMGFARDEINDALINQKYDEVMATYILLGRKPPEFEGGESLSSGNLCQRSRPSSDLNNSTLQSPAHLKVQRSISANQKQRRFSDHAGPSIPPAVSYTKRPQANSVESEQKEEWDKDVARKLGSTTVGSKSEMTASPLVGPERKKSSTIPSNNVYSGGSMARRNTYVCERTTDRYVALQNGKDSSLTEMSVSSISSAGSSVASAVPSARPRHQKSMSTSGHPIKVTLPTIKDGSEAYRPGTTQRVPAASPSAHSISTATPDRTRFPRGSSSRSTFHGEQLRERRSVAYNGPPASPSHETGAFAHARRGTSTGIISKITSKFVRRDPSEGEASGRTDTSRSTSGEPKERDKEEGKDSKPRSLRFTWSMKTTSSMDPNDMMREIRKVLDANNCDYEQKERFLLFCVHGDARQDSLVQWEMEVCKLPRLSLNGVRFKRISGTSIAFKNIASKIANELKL
Chain of Tyrosine-protein kinase Yes (Homo sapiens) (P07947 2-543 limits assumed): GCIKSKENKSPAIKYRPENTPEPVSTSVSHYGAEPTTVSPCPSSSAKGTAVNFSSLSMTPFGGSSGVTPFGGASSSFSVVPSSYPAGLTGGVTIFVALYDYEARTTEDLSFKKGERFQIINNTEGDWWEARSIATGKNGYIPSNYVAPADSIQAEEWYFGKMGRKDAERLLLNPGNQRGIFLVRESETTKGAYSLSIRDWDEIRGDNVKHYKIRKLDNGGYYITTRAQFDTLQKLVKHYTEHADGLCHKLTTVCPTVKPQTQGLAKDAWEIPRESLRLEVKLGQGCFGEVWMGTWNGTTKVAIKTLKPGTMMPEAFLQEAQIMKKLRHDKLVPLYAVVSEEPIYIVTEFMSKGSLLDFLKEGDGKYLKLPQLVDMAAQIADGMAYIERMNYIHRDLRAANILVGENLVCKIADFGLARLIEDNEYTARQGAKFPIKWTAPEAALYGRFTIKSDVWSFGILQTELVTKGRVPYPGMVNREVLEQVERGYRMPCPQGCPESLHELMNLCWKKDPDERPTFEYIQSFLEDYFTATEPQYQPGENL
Chain of Serine/threonine-protein kinase 4 (Homo sapiens) (Q13043 whole entry, canonical isoform): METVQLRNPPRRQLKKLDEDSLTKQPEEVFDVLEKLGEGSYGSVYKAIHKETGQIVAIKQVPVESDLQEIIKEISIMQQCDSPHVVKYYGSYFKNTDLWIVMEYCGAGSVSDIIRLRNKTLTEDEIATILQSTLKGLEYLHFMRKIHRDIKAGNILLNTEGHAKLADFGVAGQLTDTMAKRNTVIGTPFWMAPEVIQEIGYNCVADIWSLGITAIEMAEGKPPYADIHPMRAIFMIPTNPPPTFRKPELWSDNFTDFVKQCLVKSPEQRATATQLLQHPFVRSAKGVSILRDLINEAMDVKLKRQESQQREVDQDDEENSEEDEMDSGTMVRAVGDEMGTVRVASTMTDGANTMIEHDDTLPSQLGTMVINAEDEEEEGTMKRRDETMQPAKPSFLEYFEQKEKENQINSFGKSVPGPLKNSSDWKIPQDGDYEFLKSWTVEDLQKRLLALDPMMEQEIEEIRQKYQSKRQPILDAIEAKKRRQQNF
Chain of High affinity nerve growth factor receptor (Homo sapiens) (P04629 33-796 limits assumed): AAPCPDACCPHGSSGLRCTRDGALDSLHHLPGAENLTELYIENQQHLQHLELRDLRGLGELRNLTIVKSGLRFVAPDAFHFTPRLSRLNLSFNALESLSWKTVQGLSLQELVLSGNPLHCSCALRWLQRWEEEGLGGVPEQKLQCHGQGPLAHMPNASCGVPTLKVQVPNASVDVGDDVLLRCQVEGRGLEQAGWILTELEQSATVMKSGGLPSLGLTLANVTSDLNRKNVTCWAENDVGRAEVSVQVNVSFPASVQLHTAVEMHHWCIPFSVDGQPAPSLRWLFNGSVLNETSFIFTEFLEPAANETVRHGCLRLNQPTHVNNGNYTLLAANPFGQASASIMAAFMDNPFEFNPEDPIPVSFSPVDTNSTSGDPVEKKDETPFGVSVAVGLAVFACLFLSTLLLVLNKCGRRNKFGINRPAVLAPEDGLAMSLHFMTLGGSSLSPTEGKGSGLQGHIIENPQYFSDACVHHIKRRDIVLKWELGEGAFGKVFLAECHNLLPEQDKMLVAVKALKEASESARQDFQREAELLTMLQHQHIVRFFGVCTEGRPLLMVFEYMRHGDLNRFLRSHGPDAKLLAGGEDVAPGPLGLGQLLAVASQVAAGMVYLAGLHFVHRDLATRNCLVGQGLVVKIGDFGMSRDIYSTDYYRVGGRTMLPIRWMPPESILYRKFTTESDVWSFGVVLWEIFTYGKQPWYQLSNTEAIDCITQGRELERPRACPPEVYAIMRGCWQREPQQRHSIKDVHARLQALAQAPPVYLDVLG
Chain of Serine/threonine-protein kinase Chk2 (Homo sapiens) (O96017 whole entry): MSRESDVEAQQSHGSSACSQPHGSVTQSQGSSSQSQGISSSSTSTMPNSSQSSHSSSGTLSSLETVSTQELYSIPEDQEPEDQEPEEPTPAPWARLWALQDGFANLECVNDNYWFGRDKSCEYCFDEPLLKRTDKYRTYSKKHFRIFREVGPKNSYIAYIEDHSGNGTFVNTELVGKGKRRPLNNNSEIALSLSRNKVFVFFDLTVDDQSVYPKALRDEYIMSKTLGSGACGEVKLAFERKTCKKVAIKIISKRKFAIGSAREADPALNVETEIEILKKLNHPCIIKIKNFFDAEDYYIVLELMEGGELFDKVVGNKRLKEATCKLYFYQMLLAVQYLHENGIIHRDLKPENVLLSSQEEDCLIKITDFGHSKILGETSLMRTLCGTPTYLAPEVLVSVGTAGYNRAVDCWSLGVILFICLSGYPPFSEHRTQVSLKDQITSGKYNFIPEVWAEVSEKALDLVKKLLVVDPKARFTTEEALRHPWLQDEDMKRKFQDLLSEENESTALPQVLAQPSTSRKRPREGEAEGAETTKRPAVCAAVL
Chain of Tyrosine-protein kinase Mer (Homo sapiens) (Q12866 whole entry): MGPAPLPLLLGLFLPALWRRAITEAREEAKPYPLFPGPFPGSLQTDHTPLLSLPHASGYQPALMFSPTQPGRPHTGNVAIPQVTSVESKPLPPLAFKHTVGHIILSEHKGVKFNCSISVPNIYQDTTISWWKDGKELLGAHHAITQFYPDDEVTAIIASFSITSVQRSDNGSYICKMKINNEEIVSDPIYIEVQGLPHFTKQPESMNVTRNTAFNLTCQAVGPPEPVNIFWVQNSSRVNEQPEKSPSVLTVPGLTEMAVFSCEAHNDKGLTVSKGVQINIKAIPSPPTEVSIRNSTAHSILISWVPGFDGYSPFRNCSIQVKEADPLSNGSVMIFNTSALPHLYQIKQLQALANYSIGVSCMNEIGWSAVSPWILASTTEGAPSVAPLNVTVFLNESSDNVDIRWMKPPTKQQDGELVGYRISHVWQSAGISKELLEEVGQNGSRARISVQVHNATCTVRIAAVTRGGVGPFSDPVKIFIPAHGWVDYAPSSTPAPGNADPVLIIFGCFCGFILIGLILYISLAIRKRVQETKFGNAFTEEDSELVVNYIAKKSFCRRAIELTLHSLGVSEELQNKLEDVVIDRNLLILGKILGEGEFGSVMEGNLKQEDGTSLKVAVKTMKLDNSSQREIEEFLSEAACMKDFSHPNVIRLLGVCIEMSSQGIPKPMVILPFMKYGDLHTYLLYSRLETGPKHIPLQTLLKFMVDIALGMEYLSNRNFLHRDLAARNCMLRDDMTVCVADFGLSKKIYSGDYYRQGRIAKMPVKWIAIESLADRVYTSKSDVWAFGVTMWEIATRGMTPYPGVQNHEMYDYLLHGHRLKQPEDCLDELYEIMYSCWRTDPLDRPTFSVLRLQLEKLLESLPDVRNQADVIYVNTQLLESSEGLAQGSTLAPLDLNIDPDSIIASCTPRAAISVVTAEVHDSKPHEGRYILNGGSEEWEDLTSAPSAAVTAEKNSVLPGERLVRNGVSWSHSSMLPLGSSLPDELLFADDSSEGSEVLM
Chain of Sodium-dependent serotonin transporter (Homo sapiens) (P31645 whole entry, looked up): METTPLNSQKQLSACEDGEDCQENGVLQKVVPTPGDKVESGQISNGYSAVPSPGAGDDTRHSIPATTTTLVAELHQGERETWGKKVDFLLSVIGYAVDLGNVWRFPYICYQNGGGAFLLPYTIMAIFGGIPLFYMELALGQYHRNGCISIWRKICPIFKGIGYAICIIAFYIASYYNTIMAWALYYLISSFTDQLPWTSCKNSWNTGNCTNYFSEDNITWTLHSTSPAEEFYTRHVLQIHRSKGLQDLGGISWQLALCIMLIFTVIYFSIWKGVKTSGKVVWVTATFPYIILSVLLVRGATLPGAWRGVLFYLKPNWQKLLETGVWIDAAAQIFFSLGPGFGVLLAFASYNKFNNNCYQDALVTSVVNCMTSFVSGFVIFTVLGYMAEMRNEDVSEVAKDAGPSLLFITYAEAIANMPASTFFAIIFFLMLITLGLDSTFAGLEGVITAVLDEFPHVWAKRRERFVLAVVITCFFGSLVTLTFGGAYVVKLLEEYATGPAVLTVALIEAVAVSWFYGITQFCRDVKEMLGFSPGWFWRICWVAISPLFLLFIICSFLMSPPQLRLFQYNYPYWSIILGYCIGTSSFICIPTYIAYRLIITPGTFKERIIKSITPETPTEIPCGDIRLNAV

inhibition [1]: > 75%
inhibition [2]: > 75%
inhibition [3]: > 75%
inhibition [4]: > 75%
inhibition [5]: > 75%
inhibition [6]: > 75%
inhibition [7]: > 75%
inhibition [8]: > 75%
inhibition [9]: > 75%
inhibition [10]: > 75%
inhibition [11]: > 75%
inhibition [12]: > 75%
inhibition [13]: > 75%
inhibition [14]: > 75%
inhibition [15]: > 75%
inhibition [16]: > 75%
inhibition [17]: > 75%
inhibition [18]: > 75%
inhibition [19]: > 75%
inhibition [20]: > 75%
inhibition [21]: > 75%
inhibition [22]: > 75%
inhibition [23]: > 75%
inhibition [24]: > 75%
inhibition [25]: > 75%
inhibition [26]: > 75%
inhibition [27]: > 75%
inhibition [28]: > 75%
inhibition [29]: > 75%
inhibition [30]: > 75%
inhibition [31]: > 75%
inhibition [32]: > 75%
fraction unbound [33]: 0.163
Cmax [35]: 10 µM
inhibition [37]: > 75%
inhibition [38]: > 75%
SMILES: Cc1nc(Nc2n[nH]c3c2CN(C(=O)N[C@H](CN(C)C)c2ccccc2)C3(C)C)c2sccc2n1 [PF-03758309]
Cmax [34]: 10 µM
fCmax (Mus musculus): 1.6 µM
Ratio [36]: 1
